Calls of active or inactive are those of the source. The calls are words filed in the database; no cut-off is given here.
Tests used:
[1] = test system: Poliovirus 1; assay: Antiviral activity against Poliovirus type 1 Sabin infected in african green monkey Vero76 cells after 2 days by plaque reduction assay; type: functional, cell-based; details: Vero 76
[2] = test system: Human immunodeficiency virus 1; assay: Antiviral activity against wild type HIV1 3B infected in human MT4 cells assessed as protection against virus induced cytopathogenicity after 4 days by MTT assay; type: functional, organism-based; details: Human immunodeficiency virus 1, 3B, MT4, 96 h
Method in brief: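 MT-4 cells (1×10^4/well) in RPMI with serial compound dilutions were infected with HIV-1 (100 CCID50; m.o.i. 0.01). After 4 days, viability was measured by MTT. EC50 is the concentration giving 50% protection from virus-induced cytopathogenicity. Compounds were prepared as 100 mM DMSO stocks diluted in medium.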

[3] = test system: Vaccinia virus; assay: Antiviral activity against Vaccinia virus infected in african green monkey Vero76 cells after 3 days by plaque reduction assay; type: functional, organism-based; details: Orthopoxvirus vaccinia; Vero 76
[4] = test system: Vesicular stomatitis virus; assay: Antiviral activity against Vesicular stomatitis virus infected in african green monkey Vero76 cells after 2 days by plaque reduction assay; type: functional, organism-based; details: Vero 76
[5] = test system: Bovine viral diarrhea virus 1; assay: Antiviral activity against Bovine viral diarrhea virus infected in MDBK cells assessed as protection against virus induced cytopathogenicity after 3 to 4 days by MTT assay; type: functional, organism-based; details: for EC50: Bovine viral diarrhea virus isolates and strains
Method in brief: (§1)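 Monolayers were grown overnight at 37 °C, 5% CO2: MDBK at 3×10^4 cells/well, BHK at 5×10^4 cells/well. Cells infected at m.o.i. 0.01. After 1 h, serial compound dilutions added in MEM with 1% FCS. Viability read by MTT after 3–4 days at 37 °C. EC50 is the concentration giving 50% protection from cytopathogenicity.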

[6] = test system: Human alphaherpesvirus 1; assay: Antiviral activity against HSV1 infected in african green monkey Vero76 cells after 3 days by plaque reduction assay; type: functional, organism-based; details: Vero 76
Method in brief: (§2)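 Vero 76 monolayers (2×10^5 cells/well, overnight) infected to give 50–100 PFU/well. Unadsorbed virus removed, then DMEM with 1% FCS, 0.75% methylcellulose and serial compound dilutions added. Incubated at 37 °C for 3 days (CVB-2, HSV-1) or 5 days (RSV). Fixed and stained with 50% ethanol/0.8% crystal violet in PBS; plaques counted.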

[7] = test system: Coxsackievirus B2; assay: Antiviral activity against Coxsackie virus B2 infected in african green monkey Vero76 cells after 3 days by plaque reduction assay; type: functional, organism-based; details: Vero 76; method in brief: as §2
[8] = Cytotoxicity against human MT4 cells assessed as reduction of cell viability after 96 hrs by MTT assay; type: cell-based
Method in brief: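 Exponentially growing, mock-infected MT-4 cells were seeded at 1×10^5 cells mL-1 in RPMI-1640 with 10% FCS and penicillin/streptomycin, with serial compound dilutions. Incubated 96 h at 37 °C, 5% CO2, then viability read by MTT. CC50 is the concentration reducing viability by 50%.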

[9] = test system: Yellow fever virus; assay: Antiviral activity against Yellow fever virus infected in BHK-21 cells assessed as protection against virus induced cytopathogenicity after 3 to 4 days by MTT assay; type: functional, organism-based
Method in brief: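 BHK cells were seeded at 5 × 10^4 per well and grown overnight to monolayers, then infected at m.o.i. 0.01 in serum-free medium. One hour later, MEM Earle's with 1% FCS (final) and serial compound dilutions were added. After 3–4 days at 37 °C, viability was read by MTT. EC50 is the concentration giving 50% protection from virus-induced cytopathogenicity.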

[10] = test system: Respiratory syncytial virus; assay: Antiviral activity against Respiratory syncytial virus infected in african green monkey Vero76 cells after 5 days by plaque reduction assay; type: functional, organism-based; details: Vero 76; method in brief: as §2
[11] = test system: Mammalian orthoreovirus 1; assay: Antiviral activity against Reo virus type-1 infected in BHK-21 cells assessed as protection against virus induced cytopathogenicity after 3 to 4 days by MTT assay; type: functional, organism-based; method in brief: as §1

CC1=CC2C(C(C)C)CC1C1C(=O)N(N3CCCCS/C3=N\c3ccc(Cl)c(Cl)c3)C(=O)C21 (stereo unspecified)
Activity [1]: inactive | EC50 [2]: > 100 µM | Activity [3]: inactive | Activity [4]: inactive | Activity [5]: inactive | Activity [6]: inactive | Activity [7]: inactive | CC50 at 96 h [8]: 100 µM | Activity [9]: inactive | Activity [10]: inactive | Activity [11]: inactive

CC(C)C12C=CC(C)(CC1)C1C(=O)N(NC(=S)Nc3ccc(Cl)c(Cl)c3)C(=O)C12 (stereo unspecified)
Activity [1]: inactive | EC50 [2]: > 59 µM | Activity [3]: inactive | Activity [4]: inactive | Activity [5]: inactive | Activity [6]: inactive | Activity [7]: inactive | CC50 at 96 h [8]: 59 µM | Activity [9]: inactive | Activity [10]: inactive | Activity [11]: inactive

CC1=CC2C(C(C)C)CC1C1C(=O)N(NC(=S)NCc3ccccc3)C(=O)C21 (stereo unspecified)
Activity [1]: inactive | EC50 [2]: 30 µM | Activity [3]: inactive | Activity [4]: inactive | EC50 [5]: 52 µM | Activity [6]: inactive | Activity [7]: inactive | CC50 at 96 h [8]: 54 µM | EC50 [9]: 41 µM | Activity [10]: inactive | Activity [11]: inactive

CC1=CC2C(C(C)C)CC1C1C(=O)N(NC(=S)Nc3ccc(C)cc3)C(=O)C21 (stereo unspecified)
Activity [1]: inactive | Activity [3]: inactive | Activity [4]: inactive | Activity [5]: inactive | Activity [6]: inactive | Activity [7]: inactive | Activity [9]: inactive | Activity [10]: inactive | Activity [11]: inactive

CC1=CC2C(C(C)C)CC1C1C(=O)N(N3CCCCS/C3=N\c3ccc(Cl)cc3)C(=O)C21 (stereo unspecified)
Activity [1]: inactive | EC50 [2]: > 30 µM | Activity [3]: inactive | Activity [4]: inactive | Activity [5]: inactive | Activity [6]: inactive | Activity [7]: inactive | CC50 at 96 h [8]: 30 µM | Activity [9]: inactive | Activity [10]: inactive | Activity [11]: inactive

O=C1Nc2ccc(Cl)cc2[C@@](C#CC2CC2)(C(F)(F)F)O1 [EFAVIRENZ]
CC50 at 96 h [8]: 35 µM

CC1=CC2C(C(C)C)CC1C1C(=O)N(NC(=S)Nc3ccc(I)cc3)C(=O)C21 (stereo unspecified)
Activity [1]: inactive | EC50 [2]: > 45 µM | Activity [3]: inactive | Activity [4]: inactive | Activity [5]: inactive | Activity [6]: inactive | Activity [7]: inactive | CC50 at 96 h [8]: 45 µM | Activity [9]: inactive | Activity [10]: inactive | Activity [11]: inactive

CC1=CC2C(C(C)C)CC1C1C(=O)N(N3CCCCS/C3=N\Cc3ccccc3)C(=O)C21 (stereo unspecified)
Activity [1]: inactive | EC50 [2]: > 47 µM | Activity [3]: inactive | Activity [4]: inactive | Activity [5]: inactive | Activity [6]: inactive | Activity [7]: inactive | CC50 at 96 h [8]: 47 µM | Activity [9]: inactive | Activity [10]: inactive | Activity [11]: inactive

CC(C)C12C=CC(C)(CC1)C1C(=O)N(N3CCCCS/C3=N\c3ccc(F)cc3)C(=O)C12 (stereo unspecified)
Activity [1]: inactive | EC50 [2]: > 86 µM | Activity [3]: inactive | Activity [4]: inactive | Activity [5]: inactive | Activity [6]: inactive | Activity [7]: inactive | CC50 at 96 h [8]: 86 µM | Activity [9]: inactive | Activity [10]: inactive | Activity [11]: inactive

CC(C)C12C=CC(C)(CC1)C1C(=O)N(N3CCCCS/C3=N\c3ccc(I)cc3)C(=O)C12 (stereo unspecified)
Activity [1]: inactive | EC50 [2]: > 59 µM | Activity [3]: inactive | Activity [4]: inactive | Activity [5]: inactive | Activity [6]: inactive | Activity [7]: inactive | CC50 at 96 h [8]: 59 µM | Activity [9]: inactive | Activity [10]: inactive | Activity [11]: inactive

Cc1ccc(/N=C2\SCCCCN2N2C(=O)C3C(C2=O)C2(C(C)C)C=CC3(C)CC2)cc1 (stereo unspecified)
Activity [1]: inactive | Activity [3]: inactive | Activity [4]: inactive | Activity [5]: inactive | Activity [6]: inactive | Activity [7]: inactive | Activity [9]: inactive | Activity [10]: inactive | Activity [11]: inactive

CC1=CC2C(C(C)C)CC1C1C(=O)N(NC(=S)Nc3ccc(Cl)cc3)C(=O)C21 (stereo unspecified)
Activity [1]: inactive | EC50 [2]: > 45 µM | Activity [3]: inactive | Activity [4]: inactive | Activity [5]: inactive | Activity [6]: inactive | Activity [7]: inactive | CC50 at 96 h [8]: 45 µM | Activity [9]: inactive | Activity [10]: inactive | Activity [11]: inactive

CC(C)C12C=CC(C)(CC1)C1C(=O)N(NC(=S)NCc3ccccc3)C(=O)C12 (stereo unspecified)
Activity [1]: inactive | EC50 [2]: > 58 µM | Activity [3]: inactive | Activity [4]: inactive | Activity [6]: inactive | Activity [7]: inactive | CC50 at 96 h [8]: 58 µM | EC50 [9]: 41 µM | Activity [10]: inactive | Activity [11]: inactive

CC1=CC2C(C(C)C)CC1C1C(=O)N(N3CCCCS/C3=N\c3ccc(F)cc3)C(=O)C21 (stereo unspecified)
Activity [1]: inactive | EC50 [2]: > 49 µM | Activity [3]: inactive | Activity [4]: inactive | Activity [5]: inactive | Activity [6]: inactive | Activity [7]: inactive | CC50 at 96 h [8]: 49 µM | Activity [9]: inactive | Activity [10]: inactive | Activity [11]: inactive

Cc1ccc(NC(=S)NN2C(=O)C3C(C2=O)C2(C(C)C)C=CC3(C)CC2)cc1 (stereo unspecified)
Activity [1]: inactive | Activity [3]: inactive | Activity [4]: inactive | Activity [5]: inactive | Activity [6]: inactive | Activity [7]: inactive | Activity [9]: inactive | Activity [10]: inactive | Activity [11]: inactive

C=CCNC(=S)NN1C(=O)C2C(C1=O)C1(C(C)C)C=CC2(C)CC1 (stereo unspecified)
Activity [1]: inactive | EC50 [2]: > 100 µM | Activity [3]: inactive | Activity [4]: inactive | EC50 [5]: 52 µM | Activity [6]: inactive | Activity [7]: inactive | CC50 at 96 h [8]: > 100 µM | Activity [10]: inactive | Activity [11]: inactive

CC(C)C12C=CC(C)(CC1)C1C(=O)N(NC(=S)Nc3ccc(Cl)cc3)C(=O)C12 (stereo unspecified)
Activity [1]: inactive | Activity [3]: inactive | Activity [4]: inactive | Activity [5]: inactive | Activity [6]: inactive | Activity [7]: inactive | Activity [9]: inactive | Activity [10]: inactive | Activity [11]: inactive

CC(C)C12C=CC(C)(CC1)C1C(=O)N(NC(=S)Nc3ccc(F)cc3)C(=O)C12 (stereo unspecified)
Activity [1]: inactive | Activity [3]: inactive | Activity [4]: inactive | Activity [5]: inactive | Activity [6]: inactive | Activity [7]: inactive | Activity [9]: inactive | Activity [10]: inactive | Activity [11]: inactive

Reference: ChEMBL document CHEMBL1156068, “Synthesis, pharmacological and antiviral activity of 1,3-thiazepine derivatives” (Eur J Med Chem, 2009)
